Source: PubChem BioAssay (several laboratories)
In the library only some 5.6% were active in any assay of this set; here they are far more common.
CHOP UPR activ: activators of apoptotic CHOP UPR arm, primary screen, cell-based, CHO-CHOP luciferase reporter, luminescence, uHTS; UPR activation; percent of tunicamycin response over DMSO baseline; activation, % at 10 µM; 330,000 compounds, 0.34% hits;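 active means at 10 µM dose, activation of 40% or more, normalized to positive control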;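 further: 100% = tunicamycin at 10 µg/mL and 0% = DMSO alone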
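Dosing – one dose, 10 µM in 0.5% DMSO · System – CHO-CHOP cells, stable luciferase reporter of PERK-eIF2a-CHOP signalling · Input – 500 cells/well · Control set – tunicamycin 10 µg/mL final as positive, DMSO-only wells as negative · Timing – 6 h compound treatment, 37 °C · Measure – % activation vs tunicamycin · Technique – luminescence read with Steady-Glo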
MPTP block: mitochondrial permeability transition pore inhibitors, primary screen, biochemical, isolated mouse mitochondria, absorbance. inhibition, % at 10 µM. 360,000 compounds, 1.4% hits. AID 602449, 2012. Ca2+ swelling absorbance, 30 min;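 active means inhibition of 50% or more, scaled per plate between neutral and stimulator controls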;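 further: 0% = DMSO wells given calcium and 100% = 1 mM EGTA wells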
GRIN3A LBD mod: binders of NR3A ligand-binding domain, primary screen, biophysical, differential scanning fluorimetry, uHTS; NR3A LBD differential scanning fluorimetry, Tm shift; 0% = protein alone, 100% = glycine-bound protein; Tm shift relative to glycine control, % at 25 µM; 340,000 compounds, 2.5% hits;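 active means melting temperature shift of at least 10% of the positive control shift, at one fixed dose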
aDG glyco up: activators of alpha-DG glycosylation, primary screen, uHTS, Pro5-aDG cells, AlphaScreen. alpha-DG glycosylation AlphaScreen (IIH6); 0% Pro5, 100% B10-LARGE cell signal. activation, % at 10 µM. 360,000 compounds, 0.22% hits. AID 624168, 2012;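 active means activation of at least 8% versus controls, or a plate z-score of at least 8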;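 further: Pro5 are CHO cells carrying HIG-tagged alpha-DG that lacks glycosylation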
CHOP inh: inhibitors of CHOP promoter induction, primary screen, cell-based, unfolded protein response, luciferase reporter. CHO-K1 CHOP-promoter luciferase, tunicamycin-induced, 15-18 h. inhibition, % at 10 µM. 220,000 compounds, 3.8% hits;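 active means compounds that reduced the stress-induced luciferase reporter signal by more than about 70% of percent inhibition, limit read from the data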;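 further: 0% = tunicamycin plus vehicle and 100% = wells without tunicamycin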
UPR XBP1 act: activators of adaptive XBP1 UPR arm, primary screen, cell-based, CHO-XBP1 luciferase reporter, luminescence, uHTS; IRE1-XBP1 UPR activation; percent of tunicamycin response, DMSO as zero; AID 463104, 2010; activation, % at 20 µM; 330,000 compounds, 0.33% hits;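 active means versus positive control, 20 µM dose yields 30% or more activation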;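 further: 100% = tunicamycin at 10 µg/mL and 0% = DMSO only wells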
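Material: CHO-XBP1 cells stably carrying IRE1-XBP1-driven luciferase reporter / Amount: 1000 cells per well / Compound: 20 µM, 1% DMSO / Times: 6 h treatment, 37 °C / Detection: luciferase luminescence / Measure: % activation of reporter signal versus tunicamycin and DMSO controls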
Starred values were filed as active, the others as inactive; nt = no result shown.

SMILES	CHOP UPR activ	MPTP block	GRIN3A LBD mod	aDG glyco up	CHOP inh	UPR XBP1 act
Cc1ccccc1C(=O)Nc1cc(S(=O)(=O)N2CCCCC2)ccc1N1CCN(C)CC1	0.0	27.8	-7.2	0.0	12.7	-0.8
COc1ccc(/C=N\NS(=O)(=O)c2ccc(Cl)cc2)cc1COc1ccccc1[N+](=O)[O-]	-0.9	-1.1	23.6*	0.0	49.9	-2.4
CSCCC(NS(=O)(=O)c1ccccc1F)C(=O)OCc1ccccc1Cl (stereo not given)	0.8	2.6	19.6*	0.1	17.4	1.0
Cc1c2cnn(CC(=O)Nc3c(F)c(F)cc(F)c3F)c(=O)c2c(C)n1Cc1ccc(F)cc1	1.4	nt	nt	nt	78.6*	-5.1
CC(=O)Nc1cnc(-c2ccc3c(c2)OCO3)cn1	nt	-0.9	nt	0.0	nt	nt
COc1ccc(S(=O)(=O)N(C)C[C@H]2Oc3c(NC(=O)CCC(F)(F)F)cccc3C(=O)N([C@H](C)CO)C[C@@H]2C)cc1	-0.9	-2.3	10.4*	0.1	nt	-1.9
COc1ccc2cc(/C=N/NC(=O)CN(c3ccccc3C)S(=O)(=O)c3ccccc3)c(Cl)nc2c1	5.3	1.3	11.2*	-0.2	16.2	0.1
O=[N+]([O-])c1cc(S(=O)(=O)Nc2ccc(Cl)cc2)ccc1N/N=C/c1ccncc1	-0.2	-0.5	12.4*	-0.4	64.3	4.7
NC(=O)c1ccc(NC(=O)c2ccc(COc3ccccc3Br)cc2)cc1	2.6	0.0	22.1*	-0.1	nt	4.6
Cc1cccc(NC(=O)c2cc[n+]([O-])cc2)c1C	-2.5	0.3	0.9	-0.1	nt	-1.7
O=C(CNS(=O)(=O)c1ccc(Br)s1)N1CCC(N2CCCCC2)CC1	0.7	1.0	12.5*	0.2	20.6	-3.5
COc1cccc(OC)c1C(=O)Nc1cccc(-n2cnnn2)c1	-1.1	-1.5	-0.4	0.1	nt	-2.5
CN(C)/C=C/C(=O)c1ccc(C(F)(F)F)cc1F	0.2	0.6	-1.5	0.1	5.2	1.1
CN1CCN(CC(=O)Nc2nc(-c3c[nH]c4ccccc34)cs2)CC1	0.8	-0.1	-1.5	0.1	13.6	-1.1
O=c1cc(N2CCCCC2)c(-c2ccccc2)nn1Cc1ccc(Cl)cc1	1.9	0.5	4.0	0.5	70.8*	-1.4
COc1ccccc1CNC(=O)Cn1c(=O)c2cccn2c2cccnc21	1.4	0.3	-1.1	-0.1	nt	-1.2
O=C(N/N=C/c1ccc([N+](=O)[O-])s1)c1ccccc1	1.2	-18.0	-9.4	9.5*	-11.3	8.6
CCC(=O)NC(=S)Nc1ccc(NC(=O)COc2ccc(Cl)cc2Cl)cc1	1.3	0.2	3.5	-0.1	89.5*	14.0
O=C(CSc1nc(-c2ccc(F)cc2)cc(C(F)(F)F)n1)Nc1ccc2c(c1)OCO2	1.1	4.6	1.9	0.4	73.0*	-0.5
COc1ccc(-n2c(SCC(=O)Nc3sc4c(c3C#N)CCCC4)nnc2-c2ccccc2OC)cc1	-1.7	0.1	0.5	0.1	54.2	-0.3
O=C(NC1CC1)c1c[nH]c2ccc(S(=O)(=O)Nc3cccc(C(F)(F)F)c3)cc2c1=O	-0.4	-2.7	11.4*	0.1	-7.2	-2.1
O=C(Nc1ccc(-c2nc3ccccc3[nH]2)cc1)c1ccco1	0.3	-0.4	35.2*	0.8	-13.7	-3.0
O=C(NCc1cccnc1)c1ccc(COc2ccccc2Br)cc1	3.8	13.3	0.5	2.5	43.8	3.0
Fc1ccc(Cn2ccc(-c3cnc(-c4ccccc4)s3)n2)cc1	5.2	-2.5	-4.1	0.8	80.0*	1.2
COC(=O)C1=C(O)/C(=C\c2ccc(CNC(=O)C(=O)Nc3ccc(C)c(C)c3)o2)N=C1C	0.0	-0.9	-26.0	1.0	72.5*	-0.3
SMILES	CHOP UPR activ	MPTP block	GRIN3A LBD mod	aDG glyco up	CHOP inh	UPR XBP1 act
COc1ccc(C)cc1NC(=O)c1cc(S(=O)(=O)N2CCCCC2)ccc1N1CCOCC1	1.2	0.0	-2.2	-0.5	nt	-0.2
CCN(CC)S(=O)(=O)c1ccc(C(=O)OCC(=O)c2ccc3c(c2)NC(=O)CO3)cc1	2.0	2.3	0.5	0.0	15.8	0.7
CC(=O)Nc1ccc(NCCc2ccco2)cc1	nt	-0.8	nt	-0.1	nt	nt
N#C/C(=C/c1ccc(-c2cccc([N+](=O)[O-])c2)o1)C(=O)Nc1nc(-c2cccs2)cs1	nt	3.5	22.8*	0.4	nt	nt
CCc1cccc(C)c1NC(=O)CCCN1C(=O)CN(C)C1=O	-1.3	-3.7	1.4	0.1	nt	2.7
CCCN(CC(=O)Nc1ccccc1C)C(=O)c1ccc(N2CCCC2=O)cc1	-1.5	-1.8	0.2	0.0	nt	2.3
Cc1ccccc1C(=O)N1CCC(C(=O)NN2C(=O)NC3(CCCCC3)C2=O)CC1	-0.7	-0.1	-0.3	-0.3	nt	-0.6
CC(C)Oc1ccc(CNC(=S)Nc2ccccc2)cc1Cl	0.4	26.4	-2.9	0.1	nt	0.6
CC(C(=O)Nc1ccc2[nH]c(=O)[nH]c2c1)N1CCN(Cc2ccc3c(c2)OCO3)CC1 (stereo not given)	1.0	-2.3	1.1	-0.2	nt	-2.0
Cn1c(SCC(=O)c2ccc3c(c2)Cc2ccccc2-3)nnc1-c1cccc(N)c1	-1.7	2.0	0.5	-0.2	93.5*	0.6
CC(C)N(C(=O)N1CCN(c2ccnc3cc(Cl)ccc23)CC1)C(C)C	0.0	1.5	-1.0	0.0	nt	-1.8
COc1ccc(NC(=O)COC(=O)Cn2cnc3ccccc32)cc1	0.3	-0.3	-0.3	-0.2	nt	-0.1
CS(=O)(=O)c1ccc2nc(NC(=O)c3cc4ccccc4o3)sc2c1	3.2	-0.1	26.4*	-0.2	-5.3	-0.2
C=CC[C@H](CC(=O)N(CCO)Cc1ccccc1)C(=O)N[C@H](COC(=O)[C@@H](CC=C)Cc1ccc(F)cc1)Cc1ccccc1	10.5	0.3	-13.9	0.2	nt	-0.2
CCOC(=O)c1cc2nc(Nc3ccc(OC)cc3)sc2s1	4.3	-4.0	15.0*	0.2	70.2*	-3.4
CC(NC(=O)COC(=O)C1CCN(c2ccc(C(F)(F)F)cn2)CC1)c1ccc(Br)cc1 (stereo not given)	-1.9	1.3	-3.8	0.0	nt	-2.1
CSc1nc2ccccc2cc1/C=C(\C#N)c1ccc(Cl)c(Cl)c1	-2.5	4.9	16.8*	-0.3	20.5	-1.6
Cc1cccc(C)c1OCc1cc(C(=O)N2CCN3CCCC3C2)no1 (stereo not given)	2.6	-1.6	12.6*	-0.1	nt	-3.9
CCOC(=O)c1cnn(-c2cc(C)nc3c(-c4ccc(Cl)cc4)c(C)nn23)c1N	nt	nt	nt	nt	83.9*	nt
Cc1cccc(NC(=O)Nc2cccc(C#N)c2)n1	5.8	0.1	0.0	0.2	31.7	0.7
O=C(Nc1ccc(Nc2ccccc2)cc1)c1ccc(Cl)cc1[N+](=O)[O-]	1.2	7.4	11.8*	0.1	nt	-1.3
O=C(N/N=C/c1cccc(NC(=O)c2ccc(Cl)cc2)c1)c1ccc(O)cc1	4.2	0.9	29.1*	-0.2	-22.4	2.4
